Assay [1] concerns the target Serine/threonine-protein kinase pim-1 (Homo sapiens, UniProt P11309). Description: Inhibition of human PIM1 (15 to 313 amino acid residues) expressed in bacterial system assessed as enzyme activity at 10 uM by KINOMEScan assay. The arrangement: scale not given: the % may be the effect or the level left. A digest of the protocol: (§1)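 Single-concentration competition binding screen (KINOMEscan) across a 100-kinase panel at 10 μM. Primary binding read-out is reported as % of control: (test signal − positive-control signal)/(negative-control signal − positive-control signal) × 100. Lower values indicate stronger binding.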

The subject of assay [2] is Epidermal growth factor receptor (Homo sapiens), P00533 [L858R]. In words: Inhibition of human EGFR L858R mutant (669 to 1011 amino acid residues) assessed as enzyme activity at 10 uM by KINOMEScan assay expressed in bacterial system assessed as enzyme activity at 10 uM by KINOMEScan assay. Also noted: scale not given: the % may be the effect or the level left. A digest of the protocol: (§2)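 Commercial KINOMEscan binding panel of 100 kinases, test compound at 10 μM. Results are primary-screen binding interactions expressed as % Ctrl = (test compound signal − positive control signal)/(negative control signal − positive control signal) × 100. Lower % Ctrl means stronger binding.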

The target of assay [3] is Proto-oncogene tyrosine-protein kinase receptor Ret (Homo sapiens) (UniProt P07949). Description: Inhibition of human RET (713 to 1014 amino acid residues) expressed in bacterial system assessed as enzyme activity at 10 uM by KINOMEScan assay. Also noted: scale not given: the % may be the effect or the level left. The gist of the method: as §2
Assay [4] addresses Receptor tyrosine-protein kinase erbB-2 (Homo sapiens) (UniProt P04626). In words: Inhibition of human ERBB2 (646 to 1225 amino acid residues) assessed as enzyme activity at 10 uM by KINOMEScan assay. Also noted: scale not given: the % may be the effect or the level left. A digest of the protocol:
(§3)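 Competition binding screen on a 100-kinase KINOMEscan panel, compound tested at a single 10 μM concentration. Primary binding read-out expressed as % Ctrl = (test compound signal − positive control signal)/(negative control signal − positive control signal) × 100, with lower values meaning stronger binding.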

In assay [5] the target is Fibroblast growth factor receptor 2 (Homo sapiens) (UniProt P21802). In words: Inhibition of human FGFR2 (457 to 769 amino acid residues) assessed as enzyme activity at 10 uM by KINOMEScan assay expressed in bacterial system assessed as enzyme activity at 10 uM by KINOMEScan assay. The arrangement: scale not given: the % may be the effect or the level left. A digest of the protocol: as §2

Assay [6] addresses Cyclin-dependent kinase 2 (Homo sapiens) (UniProt P24941). Description: Inhibition of full length human CDK2 expressed in bacterial system assessed as enzyme activity at 10 uM by KINOMEScan assay. The arrangement: scale not given: the % may be the effect or the level left. The gist of the method: as §3
In assay [7] the target is Tyrosine-protein kinase BTK (Homo sapiens) (UniProt Q06187). Description: Inhibition of full length human BTK assessed as enzyme activity at 10 uM by KINOMEScan assay. The arrangement: scale not given: the % may be the effect or the level left. The gist of the method:
as §2

Assay [8] deals with Epidermal growth factor receptor (Homo sapiens) (UniProt P00533). Description: Inhibition of human EGFR (669 to 1011 amino acid residues) assessed as enzyme activity at 10 uM by KINOMEScan assay expressed in bacterial system assessed as enzyme activity at 10 uM by KINOMEScan assay. Also noted: scale not given: the % may be the effect or the level left. A digest of the protocol: as §2

Assay [9] has as its target Serine/threonine-protein kinase pim-3 (Homo sapiens) (UniProt Q86V86). Description: Inhibition of human PIM3 (16 to 317 amino acid residues) expressed in bacterial system assessed as enzyme activity at 10 uM by KINOMEScan assay. Also noted: scale not given: the % may be the effect or the level left. The gist of the method: as §1
In assay [10] the target is Serine/threonine-protein kinase PLK1 (Homo sapiens) (UniProt P53350). In words: Inhibition of human PLK1 (33 to 325 amino acid residues) assessed as enzyme activity at 10 uM by KINOMEScan assay. The arrangement: scale not given: the % may be the effect or the level left. The gist of the method:
as §1

In assay [11] the target is Ephrin type-A receptor 2 (Homo sapiens) (UniProt P29317). Description: Inhibition of human EPHA2 (593 to 891 amino acid residues) assessed as enzyme activity at 10 uM by KINOMEScan assay expressed in bacterial system assessed as enzyme activity at 10 uM by KINOMEScan assay. Also noted: scale not given: the % may be the effect or the level left. A digest of the protocol:
as §2

For assay [12], the target named is Death-associated protein kinase 1 (Homo sapiens) (UniProt P53355). In words: Share of MOE computational kinase hits for DAPK.
The target in assay [13] is Serine/threonine-protein kinase PAK 4 (Homo sapiens) (UniProt O96013). Description: Inhibition of human PAK4 (144 to 438 amino acid residues) expressed in bacterial system assessed as enzyme activity at 10 uM by KINOMEScan assay. The arrangement: scale not given: the % may be the effect or the level left. A digest of the protocol:
as §1

The target of assay [14] is Mitogen-activated protein kinase kinase kinase 9 (Homo sapiens) (UniProt P80192). In words: Inhibition of human MLK1 (88 to 426 amino acid residues) expressed in bacterial system assessed as enzyme activity at 10 uM by KINOMEScan assay. Also noted: scale not given: the % may be the effect or the level left. A digest of the protocol: as §3
The target in assay [15] is Hepatocyte growth factor receptor (Homo sapiens) (UniProt P08581). In words: Inhibition of human MET (1010 to 1367 amino acid residues) expressed in bacterial system assessed as enzyme activity at 10 uM by KINOMEScan assay. Also noted: scale not given: the % may be the effect or the level left. A digest of the protocol: as §2
Assay [16] concerns the target Cyclin-dependent kinase (Homo sapiens) (UniProt P06493+P11802+P24941+Q00535+Q00534+P50613+Q00526+Q00536+Q07002+P49336+Q00537+P21127+Q96Q40+Q9BWU1+O94921+P50750+Q15131+Q14004+Q8IZL9+Q9NYV4). In words: Share of MOE computational kinase hits for CDK.
Assay [17] relates to Mast/stem cell growth factor receptor Kit (Homo sapiens), P10721 [D816V]. Description: Inhibition of human KIT D816V mutant (571 to 952 amino acid residues) expressed in bacterial system assessed as enzyme activity at 10 uM by KINOMEScan assay. The arrangement: scale not given: the % may be the effect or the level left. A digest of the protocol: as §2
For assay [18], the target named is RAF proto-oncogene serine/threonine-protein kinase (Homo sapiens) (UniProt P04049). Description: Inhibition of human RAF1 (330 to 640 amino acid residues) expressed in bacterial system assessed as enzyme activity at 10 uM by KINOMEScan assay. The arrangement: scale not given: the % may be the effect or the level left. The gist of the method: as §2
For assay [19], the target named is Serine/threonine-protein kinase PAK 2 (Homo sapiens) (UniProt Q13177). Description: Inhibition of human PAK2 (151 to 525 amino acid residues) expressed in bacterial system assessed as enzyme activity at 10 uM by KINOMEScan assay. The arrangement: scale not given: the % may be the effect or the level left. The gist of the method: as §3
Assay [20] concerns the target Platelet-derived growth factor receptor beta (Homo sapiens) (UniProt P09619). Description: Inhibition of human PDGFRB (582 to 1009 amino acid residues) expressed in bacterial system assessed as enzyme activity at 10 uM by KINOMEScan assay. The arrangement: scale not given: the % may be the effect or the level left. A digest of the protocol:
as §2

Assay [21] concerns the target Serine/threonine-protein kinase 32C (Homo sapiens) (UniProt Q86UX6). Description: Inhibition of human YANK3 (68 to 486 amino acid residues) expressed in bacterial system assessed as enzyme activity at 10 uM by KINOMEScan assay. The arrangement: scale not given: the % may be the effect or the level left. The gist of the method: as §1
The target of assay [22] is Serine/threonine-protein kinase RIO2 (Homo sapiens) (UniProt Q9BVS4). Description: Inhibition of human RIOK2 (1 to 313 amino acid residues) assessed as enzyme activity at 10 uM by KINOMEScan assay. The arrangement: scale not given: the % may be the effect or the level left. The gist of the method:
as §2

The target in assay [23] is Proto-oncogene tyrosine-protein kinase Src (Homo sapiens) (UniProt P12931). Description: Inhibition of SRC (unknown origin).
The target in assay [24] is Ribosomal protein S6 kinase alpha-2 (Homo sapiens) (UniProt Q15349). Description: Inhibition of human RSK2 Kin.Dom.1-N-terminal (1 to 394 amino acid residues) assessed as enzyme activity at 10 uM by KINOMEScan assay. Also noted: scale not given: the % may be the effect or the level left. The gist of the method:
as §1

In the case of `O=C1C2=C(C(=O)c3c(O)ccc(O)c31)[C@@H](O)[C@@H](O)[C@@H](O)C2`, the Activity turned out to be 34% in assay [1]; 78% in assay [2]; 100% in assay [3]; 93% in assay [4]; 100% in assay [5]; 92% in assay [6]. Besides, the Activity in [7] was 100%; in [8] it was 88%; in assay [9], 36%; in assay [10], 96%; in assay [11], 100%; in [13], 91%. In addition, the Activity in assay [14] came to 99%; in assay [15], 100%; in assay [17], 100%; in assay [18], 100%; in [19] it was 57%; in assay [20], 100%. Besides, the Activity in [21] was 89%; in assay [22] it was 86%; in [24], 53%. Besides, the values for the % of MOE kinase hits in [12], in [16] and in assay [23] were 7%, 7% and 14%, respectively.

These data come from ChEMBL document CHEMBL3808372, “Identification of quinones as novel PIM1 kinase inhibitors” (Bioorg Med Chem Lett, 2016).
